# In ChEMBL document CHEMBL4513216, “Probing the Open Global Health Chemical Diversity Library for Multistage-Active Starting Points for Next-Generation Antimalarials” (ACS Infect Dis, 2020):
# Assay: Toxicity liver stage against HepG2, at 10uM
# Type: cell-based
# Parameters: test concentration 10 uM, cell line HepG2-A16-CD81EGFP
# Details: human, HepG2-A16-CD81EGFP cells; read-out: INHIBITION
# In short: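 Uninfected HepG2-A16-CD81EGFP cells, 3 × 10^3 per well, 1536-well, plated on prespotted compound at 10 μM final, parasite-free screening media added to match infected plates; puromycin 10 μM positive, DMSO 0.5% negative; run in parallel with 48 h PbLuc assay at 37 °C, 5% CO2; viability by CellTiter-Glo luminescence, normalized to controls.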
row,Structure (SMILES),cytotoxicity at 10 µM [%]
1,CCNc1c(NC(=O)NC(C)C)c(=O)oc2ccccc12,1.1
2,O=C(N[C@H]1CN[C@H]2CCCO[C@H]21)c1cccnc1,-9.99
3,COCCN(Cc1coc(-c2cccc(Cl)c2)n1)C1CC1,3.92
4,COc1cccc(CN(C)Cc2ccccc2C#N)c1OC,-5.92
5,CCC(O)CN1CCN(C(=O)C2(c3ccc(C)c(OC)c3)CC2)CC1 (centres undefined),3.83
6,O=C(CCn1cccn1)N1C[C@H]2CC[C@@H](C1)N(Cc1ccccn1)C2=O,-13.6
7,COC(=O)c1ccc(N2CCN(C(=O)c3cnccn3)C(C)C2)cc1 (centres undefined),-12.9
8,CS(=O)(=O)N1CCN(Cc2c(O)ccc3oc4c(c23)CCCC4)CC1,1.01
9,CC(CN1CCC2(CC1)N=C(N(C)C)NC2=O)c1ccccc1 (centres undefined),2.92
10,Cc1cccc(CN2C[C@@H]3CN(C(=O)C4CC=CC4)C[C@@H]3C2=O)n1,2
11,Cc1ccc(Cl)c2ccc(NC(CO)CO)nc12,-12.1
12,O=C1CC(c2ccc(F)c(F)c2)c2snc(C(=O)O)c2N1 (centres undefined),6.95
13,O=C(C1CCC1)N1C[C@H]2CC[C@@H](C1)N(S(=O)(=O)c1cccnc1)C2,-3.65
14,COc1cccc(OC2CN(C(=O)c3sccc3C)C2)c1,2.3
15,Cc1cccc(CN2CCS(=O)(=O)[C@@H]3CCN(C(=O)C4CC4)CC[C@@H]32)n1,-3.64
16,Cc1nc(CN2CCCC(CCc3ccc(F)cc3F)C2)c[nH]1 (centres undefined),-9.67
17,CC(NC(=O)NCCCn1cccn1)c1ccc2c(c1)NC(=O)CO2 (centres undefined),-5.07
18,CSCc1nc(CCNC(=O)C2CCCN(C(C)=O)C2)cs1 (centres undefined),-4.84
19,O=C(O)CC1COCCN1CCCc1ccccc1 (centres undefined),-0.541
20,NC(=O)Nc1cccc(Oc2ccccn2)c1,4.39
21,O=C(NCc1ccco1)[C@@H]1CCO[C@@H]2CCN(c3ccncn3)C[C@H]21,0.118
22,CC(c1ccccc1)N(C)C(=O)Cn1cc(NC(=O)C(C)(C)C)cn1 (centres undefined),4

row,Structure (SMILES),cytotoxicity at 10 µM [%]
1,CC(C)CN1CCNC(=O)C12CCN(S(=O)(=O)c1ccc(F)cc1)CC2,-3.16
2,CC(=O)NCC1CCCN(C(=O)Cc2c(C)noc2C)C1 (centres undefined),17.4
3,Cc1ccc(N2CCCC(N(C)Cc3nnc(C4CC4)o3)C2)nn1 (centres undefined),6.2
4,Cc1n[nH]c(C)c1CCC(=O)NCC1CCCN(C2CCCC2)C1 (centres undefined),-6.32
5,O=C(CCc1ccc(Br)cc1F)NS(=O)(=O)c1ccc2c(c1)OCCO2,2.48
6,CCCc1cc(C(=O)N(C)Cc2cnc3ccccc3n2)n(C)n1,-19.3
7,CC(C)CC(=O)N1CC(=O)c2sc(NC3CCCCC3)nc2C1,-7
8,CCN(CC1CCOC1)C(=O)c1cn2ccc(C)cc2n1 (centres undefined),1
9,CN(C1CCN(c2ccccn2)CC1)S(=O)(=O)c1cccs1,13.3
10,Cn1ccnc(Nc2ccc3c(c2)CCN3C(=O)c2ccoc2)c1=O,-65.2
11,O=C(NCCNc1ncccn1)N1CCCC(C(F)(F)F)C1 (centres undefined),1.05
12,CCN(CC)C(=O)CNS(=O)(=O)c1cc(Br)ccc1F,-45.9
13,COc1ccc2nc(C[C@@H]3C[C@@H](C(C)C)[C@H](CN)C=C3C)[nH]c2n1,3.38
14,CC(C#N)CSc1ccccc1NCC(=O)NC(=O)NC(C)(C)C (centres undefined),11.7
15,Cc1occc1C(=O)N1CCO[C@H]2[C@@H](Oc3ccccn3)CC[C@@H]21,2.37
16,CC(C)(O)CN1CCN(C(=O)COCC(F)(F)F)CC1,-12.9
17,Cc1cc(C(=O)N2CCCC2c2noc(C)n2)[nH]n1 (centres undefined),-18.7
18,CC(C)NC(=O)c1cc(Br)cc(S(=O)(=O)N2CCOCC2)c1F,6.17
19,O=S(=O)(CCCN1CCCC1Cn1cccn1)c1ccccc1 (centres undefined),-5.18
20,CN(C)CCCn1ccnc1C1CCN(C(=O)Cc2cccnc2)CC1,4.77
21,CS(=O)(=O)N1CCC(N2CCCC2c2ccccn2)CC1 (centres undefined),-7.65
22,OC(COCc1ccccc1)CN1CC(n2cccn2)C1 (centres undefined),1.95

row,Structure (SMILES),cytotoxicity at 10 µM [%]
1,CCOc1ccc(N2CCCN=C2NC(=O)c2cccc(OC)c2)cc1,5.2
2,CC(C)c1cc(NC(=O)CNC2CCc3nc(C(C)C)nn3C2)on1 (centres undefined),0.246
3,CCOC1CCN(C(=O)c2ccc(-n3ncc(C#N)c3N)cc2)CC1,-1.1
4,O=C(O)c1ccc(N2CCC(Oc3ccc(Cl)cc3)CC2)nc1,-55.6
5,CCN(CC)c1ncnc2c1CCN(c1ccc(C)nn1)CC2,-108
6,O=C(CCNC(=O)c1ccoc1)Nc1ccc(F)cc1F,-6.44
7,CS(=O)(=O)CCCNC(=O)C1(c2cccc(Cl)c2)CC1,-2.26
8,COc1ccc(Cl)cc1CN(CC(N)=O)C(C)C,1.49
9,Cc1cnn(C2CCCN(C(=O)c3ccn(C)c(=O)c3)C2)c1 (centres undefined),4.55
10,O=C([C@@H]1COC[C@H]2CN(C3CCCC3)C[C@H]21)N1CCCO1,-0.262
11,Cc1nc(C2CCCN(C(=O)c3ccc(N4CCCC4)nn3)C2)no1 (centres undefined),-13.6
12,CN1CCN2CCN(C(=O)c3cc4ncc(CCO)cn4n3)CC2C1 (centres undefined),6.99
13,COc1ccc(CN2C[C@H]3C[C@H](CN(C)C)O[C@H]3C2)cc1,-7.4
14,COCCN(Cc1ccoc1)S(=O)(=O)c1ccc(F)c(Cl)c1,-7.93
15,Cn1ccc(C(=O)N2CCCCC2c2cc(CCO)[nH]n2)n1 (centres undefined),-0.01
16,Cc1ccc(-n2cc(C(=O)NCC(C)Cn3cccn3)nn2)cc1 (centres undefined),-46.2
17,CCCS(=O)(=O)N1CCC2(CC(C(=O)NCc3cccnc3)=NO2)C1 (centres undefined),-4.51
18,CN(Cc1ccsc1)C(=O)c1cc(S(=O)(=O)N(C)C)ccc1Cl,15
19,CC(=O)N(C)Cc1cccc(NC(=O)c2cnn(C)c2C)c1,3.5
20,CCNC(=O)[C@@H]1CCCN1C1(C(=O)NC)CCC1,-1.66
21,CCN1CCC2(CC1)CC(Nc1ncccn1)CO2 (centres undefined),-21.6
22,Cc1cccc(-c2nc(C)nn2CC(=O)N(C)C2CC2)c1,-19.8

row,Structure (SMILES),cytotoxicity at 10 µM [%]
1,COc1cccc(NC(=O)CC2Cn3ncnc3NC2=O)c1 (centres undefined),4.4
2,CCOc1ccc(CN(C)C2CCN(c3cc(C)nn3C)C2=O)cc1 (centres undefined),1.66
3,CC(C)C(=O)N1CCN(S(=O)(=O)C2CC2)CC2(CC(=O)N(C)C2)C1 (centres undefined),8.4
4,NC(=O)N1CCC2(CCN(Cc3ccccn3)C2=O)C1 (centres undefined),3.39
5,O=C(c1ccco1)N1CCN2C[C@H](OCc3cccnc3)C[C@H]2C1,-77
6,CC(C)C[C@H](NC(=O)Cn1ccc2c(Cl)cccc21)C(=O)O,5.19
7,CN(C)C(=O)C1CCC2(CCN(Cc3ccc4ccccc4n3)CC2)O1 (centres undefined),5.09
8,Cc1cc2c(=O)n3c(nc2s1)CCN(Cc1c[nH]cn1)CC3,-17.6
9,N#Cc1cccnc1Oc1cc(F)c(CN2CCCC2)c(Cl)c1,-13.9
10,CCc1ccc(O)c(C(=O)N2CCCN(CC(=O)N(CC)CC)CC2)c1,6.62
11,CC1(C)CN(C(=O)CC2CCS(=O)(=O)CC2)C[C@]1(C)O,5.91
12,O=S(=O)(CCCn1cncn1)Cc1ccccc1Cl,-5.91
13,CS(=O)(=O)CCn1ccc(NC(=O)CCc2cccc(F)c2)n1,-7.37
14,COc1ccccc1OCC(=O)n1ncc(C#N)c1N,-20
15,Cc1cc(C)nc(N2CCc3ccc(OC(F)F)cc3C2)n1,2.68
16,Nc1cc(-c2c[nH]nc2C2CCCCN2C(=O)C2CCCC2)ccn1 (centres undefined),12
17,O=C(Nc1cccnc1)[C@H]1CN(Cc2nccs2)C[C@H]2OCC[C@@H]12,2.88
18,Cc1ccc(N2CCc3sc(C(=O)N4CCOCC4)cc32)nn1,-0.142
19,Cc1nc(-c2ccc(Cl)s2)sc1C(=O)N(C)CC(N)=O,-7.08
20,CNC(=O)c1ccc(-c2ccc(CNC(=O)COC)cc2)nc1C,-5.52
21,Cc1nc(COc2nc(C(C)C)no2)cs1,11.5
22,CSc1ccc(CN(CCO)C(=O)CCOc2ccccc2)cc1,2.08

row,Structure (SMILES),cytotoxicity at 10 µM [%]
1,O=C(c1ccnc(C2CCNCC2)c1)N1CCCOCC1,-3.64
2,Cc1cc(C)n(-c2ccccc2NC(=O)NCCS(=O)(=O)CC(C)C)n1,-3.92
3,Cc1nnc([C@@H]2C[C@H]3CN(C(=O)C4CC4)C[C@H]3O2)[nH]1,19.8
4,CN1CCC2(CC1)CN(C(=O)c1cccc3cccnc13)CCN2C,1.54
5,Cc1ccc(-c2nc(CN3CCn4c(nnc4C4CC4)C3)co2)c(C)c1,-24.7
6,O=C(Cc1ccc2c(c1)CCC2)N1CCN(c2cnccn2)CC1,-2.18
7,COc1ccc(C2CCCN2c2nnc(C)s2)c(OC)c1 (centres undefined),9.74
8,CC(=O)NCC1CCN(C(=O)NCCc2ccc3c(c2)OCO3)CC1,-5.22
9,CCC[C@H]1CN(S(=O)(=O)c2ccc(CC)s2)C[C@@H]1N,4.69
10,O=c1[nH]nc(CNc2ncc(Cl)cn2)[nH]1,-5.98
11,O=S(=O)(C1CC1)N1CCC2(CN(c3ncccn3)C2)C1,-98.4
12,Cc1cccc(CN2CCc3nnc(CN4CCCCC4)n3CC2)n1,-1.45
13,CC1=C(C(N)=O)C(c2cn(C)nc2C)N2C(=O)CSC2=N1 (centres undefined),4.43
14,Cc1cc2n(n1)CC(CNCc1cnn(C)c1)CN2 (centres undefined),5.25
15,Cc1ccc(CNCc2cccc3cn[nH]c23)c(OC2CCOC2)c1 (centres undefined),9.6
16,CC(C)Nc1nc2c(c(NC3CC3)n1)CCN(Cc1nccn1C)CC2,0.325
17,N#Cc1cc(F)c(NCc2ccc(F)cc2)c(F)c1,-57
18,Cc1csc(N2CCN(CC(=O)Nc3cccnc3)CC2C)n1 (centres undefined),14.1
19,COCCNc1nc2c(c(NCc3cnc(C)cn3)n1)CCNCC2,-0.106
20,CC1CCc2nn(CCNC(=O)Cc3ccc(F)cc3)c(=O)cc2C1 (centres undefined),7.61
21,CC(CO)(NC(=O)NCCc1ccc(Br)s1)C1CC1 (centres undefined),-2.43
